Assay outcomes from PubChem BioAssay.
An excerpt weighted towards active compounds, which were near 4.6% of everything screened.
CHO parental Ca – counter-screen for OX1R antagonists: effect in parental CHO cells | parental CHO-K1, ATP-induced calcium, Fluo-8 fluorescence | inhibition, % at 5.6 µM | hit rate 0.63% among 330,000;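 active means inhibition above that plate's mean sample inhibition plus 3 SD, cut at about 26% in these data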;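 further: 0% = ATP-challenged DMSO wells and 100% = DMSO wells without ATP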
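Assay system: parental CHO cells; Read-out basis: percent inhibition of ATP-evoked calcium rise, normalized to controls; Benchmarks: ATP and no-ATP DMSO wells; Compound dosing: single nominal dose of 5.6 µM per compound; Signal: Fluo-8 calcium dye fluorescence; Also added: ATP as calcium-mobilizing challenge; Repeats: singlicate.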
OX1R antag-1 – antagonists of human orexin 1 receptor; O43613; CHO/OX1R cells, Fluo-8 calcium fluorescence, orexin A; inhibition, % at 5 µM; hit rate 0.43% among 330,000; AID 434989;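 active means inhibition above its plate's threshold, mean inhibition of all tested compounds on the plate plus 3 SD, cut at about 37% in these data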;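 further: 0% = orexin A challenge wells and 100% = SB-334867-A antagonist wells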
Target sequence (O43613 whole entry, looked up): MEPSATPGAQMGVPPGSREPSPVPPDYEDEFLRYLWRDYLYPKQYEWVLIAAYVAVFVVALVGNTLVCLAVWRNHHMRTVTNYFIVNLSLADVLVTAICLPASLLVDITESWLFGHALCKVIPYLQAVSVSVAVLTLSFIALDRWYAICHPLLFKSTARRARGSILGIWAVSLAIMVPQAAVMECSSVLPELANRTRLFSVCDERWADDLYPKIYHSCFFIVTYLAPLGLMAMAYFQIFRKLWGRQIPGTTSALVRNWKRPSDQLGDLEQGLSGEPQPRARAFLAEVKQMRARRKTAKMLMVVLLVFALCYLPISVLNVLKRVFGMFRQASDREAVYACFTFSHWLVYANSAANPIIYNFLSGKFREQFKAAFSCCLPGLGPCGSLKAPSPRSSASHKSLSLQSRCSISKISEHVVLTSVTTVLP
TAAR1 ag – agonists of human TAAR1; Q96RJ0; CHO RD-HGA16 TAAR1, Fluo-8 calcium fluorescence; vehicle wells 0%, saturating PEA agonist 100%; activation, % at 3 µM; hit rate 0.99% among 360,000;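 active means activation above the mean activation of all test compounds in the run plus 3 SD, cut at about 38% in these data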
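System: CHO RD-HGA16 cells carrying human TAAR1 plus Gα16; Incubation: 17-24 h seeding, 75 min 37 °C dye, 30 min RT; Measured by: Fluo-8 fluorescence, 5 s baseline then 140 s kinetic read; Control set: DMSO and PEA EC100; Replication: single well for each compound.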
OX1R antag-2 – OX1R (human) antagonism; O43613; OX1R-expressing cells, FRET antagonist read-out; inhibition, % at 6.6 µM; hit rate 1.8% among 330,000; AID 485270; in the data active means inhibition mostly above about 38%, no sharp cut-off; inactive means mostly below about 40%;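 further: 0% = agonist challenge alone and 100% = reference antagonist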
TAAR1 antagonist – antagonists of human TAAR1 | Q96RJ0 | inhibition, % at 3 µM | hit rate 1.5% among 360,000 | CHO RD-HGA16 TAAR1, Fluo-8 calcium fluorescence, antagonist | AID 624466;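 active means inhibition above a per-plate cutoff, the mean inhibition of test compounds on that plate plus 3 SD, cut at about 49% in these data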;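 further: 0% = DMSO plus EC80 beta-PEA response and 100% = DMSO alone without agonist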
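Test system: CHO RD-HGA16 cells bearing hTAAR1 | Reagent: β-PEA, EC80 | Compound dosing: 3 µM, single point | Schedule: Dye loading 75 min at 37 °C, then 30 min room temperature | Signal: Calcium fluorescence with Fluo-8 | Evaluation: Percent inhibition of PEA-evoked calcium signal, max/basal emission ratio | Control set: DMSO-only wells and EC80 β-PEA-stimulated wells | Repeats: Singlicate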
GPR7 antag – blocks human GPR7 receptor signaling | GPR7-expressing cells, fluorescence antagonist assay | hit rate 1.1% among 290,000 | inhibition, % at 4.4 µM | AID 1861; in the data active means inhibition above about 16%, passing the limit was not always enough;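 further: cells stimulated with the agonist NPW; 0% = agonist with vehicle and 100% = vehicle without agonist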
nonsel antag count – counter-screen for TAAR1 antagonists: nonselective antagonists. AID 651780. inhibition, % at 3 µM. hit rate 77% among 2,400. counterscreen cell line, calcium fluorescence, antagonist mode. shares compounds with TAAR1 antagonist; in the data active means inhibition above about 22%;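 further: CHO-Ga16 host cells stimulated with ATP at an EC80 level; 0% = agonist EC80 plus vehicle and 100% = vehicle without agonist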
TAAR1 antag conf – human TAAR1 antagonism, confirmed; shares compounds with TAAR1 antagonist; TAAR1-expressing cells, fluorescence antagonist read-out; inhibition, % at 3 µM; hit rate 40% among 2,400; AID 651785; in the data active means inhibition above about 49%;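 further: CHO-Ga16 host cells challenged with agonist PEA near its EC80; 0% = agonist at EC80 plus vehicle and 100% = vehicle with no agonist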
Ga16 ag counter – counter-screen for TAAR1 antagonists: nonselective Ga16 agonists | shares compounds with TAAR1 antagonist | Ga16-expressing cells, calcium fluorescence, agonist counterscreen | activation, % at 3 µM | hit rate 18% among 2,400 | AID 651953; in the data active means activation above about 12%;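 further: 0% = vehicle wells and 100% = saturating stimulus response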
TAAR1 ag count – counter-screen for human TAAR1 antagonists: TAAR1 agonists; shares compounds with TAAR1 antagonist; hTAAR1 cell line, fluorescence activation, agonist mode; activation, % at 3 µM; hit rate 2% among 2,400; AID 651955; in the data active means activation above about 37%;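 further: CHO cells stably expressing TAAR1 with calcium dye readout; 0% = DMSO vehicle and 100% = full agonist response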
* marks the source's active call; other numbers are inactive results; . = not tested or not shown.

SMILES	CHO parental Ca	OX1R antag-1	TAAR1 ag	OX1R antag-2	TAAR1 antagonist	GPR7 antag	nonsel antag count	TAAR1 antag conf	Ga16 ag counter	TAAR1 ag count
Cc1cc(N2CCN(C(C(=O)NC3CCCC3)C(C)(C)C)CC2)c2ccccc2n1 (configuration not stated)	.	.	6	.	-16	.	.	.	.	.
CCCC#Cc1cnc2c(c1)C(=O)N([C@H](C)CO)C[C@@H](C)[C@H](CN(C)S(=O)(=O)c1cccc(OC)c1)O2	.	.	7	.	-12	.	.	.	.	.
C[C@H](CO)N1C[C@H](C)[C@@H](CN(C)C(=O)Nc2ccc3c(c2)OCO3)Oc2c(NC(=O)Nc3ccc4c(c3)OCO4)cccc2C1=O	-3	-10	24	-1	69*	.	31*	53*	9	9
CN(C)c1ncnc2c1ncn2[C@H]1CN(Cc2ccc3c(c2)OCO3)C[C@@H](CO)O1	.	.	0	.	1	.	.	.	.	.
Oc1ccccc1N1CCN(C(=S)Nc2ccc(SC(F)F)cc2)CC1	33	34	21	2	83*	-5	42*	55*	14*	11
CCN(CC(=O)Nc1cc(Cl)ccc1C)C(=O)C1CCN(c2ncnc3sc(C)c(C)c23)CC1	.	.	14	.	83*	.	34*	54*	9	6
CSCCNC(=O)C1(C)CCN1C(=O)c1sccc1C (configuration not stated)	.	.	0	.	-4	.	.	.	.	.
COc1ccccc1NC(=O)c1oc2ccccc2c1C	.	.	3	.	0	.	.	.	.	.
CN(C)c1nc(OCCNC(=O)Nc2ccccc2)nc(N2CCOCC2)n1	.	.	3	.	0	-16	.	.	.	.
COc1ccc(NC(=O)C2(C)Cc3c(-c4ccc5c(c4)OCO5)ccnc3O2)cc1OC (configuration not stated)	.	.	-1	.	-34	.	.	.	.	.
COc1cc(SC)ccc1C(=O)Nc1ccccc1C#N	-20	-16	25	14	50*	-4	9	16	0	0
CC1=NC2=CC=CC3=NC(C(Cl)(Cl)Cl)=NC(=N1)N23	.	.	2	.	-10	.	.	.	.	.
C=CCN=C1NC(c2ccccc2)C(C(=O)OC)=C(C)N1Cc1ccccc1C(F)(F)F (configuration not stated)	.	.	10	.	-21	.	.	.	.	.
O=C(Nc1ccc(N2CCOCC2)c(S(=O)(=O)Nc2ccccc2Cl)c1)c1ccc(F)cc1	4	23	9	13	70*	.	36*	53*	13*	14
O=C(Nc1nc(-c2cc(F)ccc2F)cs1)c1cccc(N2C(=O)CCC2=O)c1	25	-10	29	25	75*	.	48*	60*	22*	18
COc1ccc(OC)c(Nc2ccc(C(=O)O)cc2[N+](=O)[O-])c1	-3	8	0	33	17	5	.	.	.	.
COC(=O)c1cc(=O)nc(NN=Cc2ccc(C)cc2)s1	.	.	-1	.	6	.	.	.	.	.
O=C1C(NS(=O)(=O)c2cccs2)=C(N2CCN(Cc3ccccc3)CC2)C(=O)c2ccccc21	-23	-20	9	37	71*	-16	30*	49*	6	4
CCOC(=O)C1CCN(C(=O)c2ccc3c(c2)S(=O)(=O)c2ccccc2C3=O)CC1	-30	-42	-1	32	1	-20	.	.	.	.
Cc1ccccc1OCc1nc2ccccc2c(=O)n1/N=C/c1cn[nH]c1-c1ccccc1	-18	-21	12	11	64*	-5	27*	56*	5	7
Cc1cccc(OCC(=O)Nc2nc3ccc([N+](=O)[O-])cc3s2)c1C	5	2	3	14	13	-5	.	.	.	.
